Experiments:
[1] = target: Histamine receptor H3 (Macaca mulatta) (UniProt Q865E1); experiment: Induction of histamine H3 receptor-mediated drug uptake in rhesus monkey brain by PET imaging
In short: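 Male rhesus monkeys (7.3 ± 0.8 kg; n = 4 baseline), ketamine 10 mg/kg i.m. then 1.5% isoflurane in O2. […] [18F]ligand given i.v. Focus 220 microPET, 180 min (one scan 120 min), 45 frames 30 s–5 min, scatter/attenuation corrected, decay-corrected; template-normalized regions; uptake as SUV.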

[2] = target: 5-hydroxytryptamine receptor 2A (Homo sapiens, UniProt P28223); experiment: Binding affinity to human recombinant 5HT2A receptor
5-hydroxytryptamine receptor 2A, sequence (P28223 whole entry): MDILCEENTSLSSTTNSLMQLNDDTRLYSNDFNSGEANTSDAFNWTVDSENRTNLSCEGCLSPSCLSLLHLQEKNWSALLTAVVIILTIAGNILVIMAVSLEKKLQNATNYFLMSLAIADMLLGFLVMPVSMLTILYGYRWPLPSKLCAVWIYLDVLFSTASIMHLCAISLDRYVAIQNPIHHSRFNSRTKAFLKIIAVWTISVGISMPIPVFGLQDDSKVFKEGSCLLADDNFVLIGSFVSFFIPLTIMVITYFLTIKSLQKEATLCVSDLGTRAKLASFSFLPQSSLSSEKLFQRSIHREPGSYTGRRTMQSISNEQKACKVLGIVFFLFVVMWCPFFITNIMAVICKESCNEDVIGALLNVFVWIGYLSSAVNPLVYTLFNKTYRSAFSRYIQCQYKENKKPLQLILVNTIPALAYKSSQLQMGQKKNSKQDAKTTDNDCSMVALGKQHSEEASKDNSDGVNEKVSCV
In short: (§1)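 Ki values were taken from in vitro competitive binding assays against each human recombinant receptor.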

[3] = target: Muscarinic acetylcholine receptor M3 (Homo sapiens, UniProt P20309); experiment: Binding affinity to human recombinant M3 receptor
[4] = target: 5-hydroxytryptamine receptor 3A (Homo sapiens, UniProt P46098); experiment: Binding affinity to human recombinant 5HT3 receptor
[5] = target: 5-hydroxytryptamine receptor 1A (Homo sapiens, UniProt P08908); experiment: Binding affinity to human recombinant 5HT1A receptor
D(4) dopamine receptor = D(4) dopamine receptor (Homo sapiens, UniProt P21917); experiment: Binding affinity to human recombinant Dopamine D4 receptor
[6] = target: Alpha-1D adrenergic receptor (Homo sapiens, UniProt P25100); experiment: Binding affinity to human recombinant alpha1D adrenergic receptor
[7] = target: 5-hydroxytryptamine receptor 7 (Homo sapiens, UniProt P34969); experiment: Binding affinity to human recombinant 5HT7 receptor
Histamine H4 receptor = Histamine H4 receptor (Homo sapiens, UniProt Q9H3N8); experiment: Binding affinity to human recombinant H4 receptor
Histamine H1 receptor = Histamine H1 receptor (Homo sapiens, UniProt P35367); experiment: Binding affinity to human recombinant H1 receptor
Histamine H1 receptor, sequence (P35367 whole entry): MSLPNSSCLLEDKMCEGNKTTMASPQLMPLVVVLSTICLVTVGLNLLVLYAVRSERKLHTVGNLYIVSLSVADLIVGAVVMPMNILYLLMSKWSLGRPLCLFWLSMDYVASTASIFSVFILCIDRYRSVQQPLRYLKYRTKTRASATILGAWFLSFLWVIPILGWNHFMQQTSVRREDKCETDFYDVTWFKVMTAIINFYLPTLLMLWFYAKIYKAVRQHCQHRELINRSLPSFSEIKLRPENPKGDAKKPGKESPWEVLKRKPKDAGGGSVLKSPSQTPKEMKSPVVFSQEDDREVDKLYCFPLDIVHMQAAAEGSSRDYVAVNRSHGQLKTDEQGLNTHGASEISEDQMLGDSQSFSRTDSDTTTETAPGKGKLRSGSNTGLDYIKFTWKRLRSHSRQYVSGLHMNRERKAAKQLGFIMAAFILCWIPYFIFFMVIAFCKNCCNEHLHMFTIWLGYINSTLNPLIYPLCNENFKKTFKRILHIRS

[8] = target: 5-hydroxytryptamine receptor 1B (Homo sapiens, UniProt P28222); experiment: Binding affinity to human recombinant 5HT1B receptor
5-hydroxytryptamine receptor 1B, sequence (P28222 whole entry): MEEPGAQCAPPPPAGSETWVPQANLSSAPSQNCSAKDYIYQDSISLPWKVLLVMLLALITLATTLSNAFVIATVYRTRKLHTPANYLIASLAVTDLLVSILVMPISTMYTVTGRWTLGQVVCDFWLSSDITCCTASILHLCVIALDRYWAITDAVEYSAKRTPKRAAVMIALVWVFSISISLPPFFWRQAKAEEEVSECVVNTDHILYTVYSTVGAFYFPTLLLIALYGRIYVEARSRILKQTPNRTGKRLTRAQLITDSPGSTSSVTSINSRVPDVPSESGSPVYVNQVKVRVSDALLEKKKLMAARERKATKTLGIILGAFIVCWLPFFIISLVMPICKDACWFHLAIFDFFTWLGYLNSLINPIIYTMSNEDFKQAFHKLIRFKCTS

[9] = target: 5-hydroxytryptamine receptor 2C (Homo sapiens, UniProt P28335); experiment: Binding affinity to human recombinant 5HT2C receptor
5-hydroxytryptamine receptor 2C, sequence (P28335 whole entry): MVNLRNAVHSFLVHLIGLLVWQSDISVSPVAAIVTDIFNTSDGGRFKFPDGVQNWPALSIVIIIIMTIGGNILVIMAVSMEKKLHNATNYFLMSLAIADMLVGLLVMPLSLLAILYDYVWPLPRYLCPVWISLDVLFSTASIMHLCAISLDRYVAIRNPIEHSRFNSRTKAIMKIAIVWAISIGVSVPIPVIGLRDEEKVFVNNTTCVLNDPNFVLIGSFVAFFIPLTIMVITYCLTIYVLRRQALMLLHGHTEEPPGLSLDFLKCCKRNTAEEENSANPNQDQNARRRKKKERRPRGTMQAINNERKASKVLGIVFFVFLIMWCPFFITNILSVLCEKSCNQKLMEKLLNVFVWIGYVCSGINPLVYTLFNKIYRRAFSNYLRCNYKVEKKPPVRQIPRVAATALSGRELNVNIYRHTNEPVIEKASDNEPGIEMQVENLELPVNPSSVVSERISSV

[10] = target: Muscarinic acetylcholine receptor M4 (Homo sapiens, UniProt P08173); experiment: Binding affinity to human recombinant M4 receptor
[11] = target: Alpha-1B adrenergic receptor (Homo sapiens, UniProt P35368); experiment: Binding affinity to human recombinant alpha1B adrenergic receptor
Histamine H3 receptor = Histamine H3 receptor (Homo sapiens, UniProt Q9Y5N1); experiment: Binding affinity to human recombinant H3 receptor expressed in HEK293T cells; type: cell-based, HEK-293T
Histamine H2 receptor = Histamine H2 receptor (Homo sapiens, UniProt P25021); experiment: Binding affinity to human recombinant H2 receptor
[12] = target: Muscarinic acetylcholine receptor M1 (Homo sapiens, UniProt P11229); experiment: Binding affinity to human recombinant M1 receptor
[13] = target: Sodium-dependent dopamine transporter (Homo sapiens, UniProt Q01959); experiment: Binding affinity to human recombinant DAT
Sodium-dependent dopamine transporter, sequence (Q01959 whole entry): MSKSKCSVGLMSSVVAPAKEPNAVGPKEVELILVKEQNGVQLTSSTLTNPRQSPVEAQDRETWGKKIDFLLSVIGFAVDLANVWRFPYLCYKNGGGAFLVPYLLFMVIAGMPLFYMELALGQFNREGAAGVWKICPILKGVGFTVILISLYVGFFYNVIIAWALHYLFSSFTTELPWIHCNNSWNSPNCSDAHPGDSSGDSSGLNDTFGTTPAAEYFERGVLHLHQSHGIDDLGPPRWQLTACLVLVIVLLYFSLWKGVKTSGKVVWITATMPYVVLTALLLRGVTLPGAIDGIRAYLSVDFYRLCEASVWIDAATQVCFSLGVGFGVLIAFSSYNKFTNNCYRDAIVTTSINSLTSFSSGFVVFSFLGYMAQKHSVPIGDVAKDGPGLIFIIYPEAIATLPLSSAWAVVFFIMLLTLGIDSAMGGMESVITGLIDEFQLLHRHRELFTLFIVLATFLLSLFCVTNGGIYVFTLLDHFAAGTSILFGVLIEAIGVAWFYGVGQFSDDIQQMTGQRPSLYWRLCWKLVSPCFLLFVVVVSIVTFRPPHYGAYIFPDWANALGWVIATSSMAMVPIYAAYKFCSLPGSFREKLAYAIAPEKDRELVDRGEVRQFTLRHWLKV

[14] = target: Alpha-2C adrenergic receptor (Homo sapiens, UniProt P18825); experiment: Binding affinity to human recombinant alpha2C adrenergic receptor
Alpha-2C adrenergic receptor, sequence (P18825 whole entry): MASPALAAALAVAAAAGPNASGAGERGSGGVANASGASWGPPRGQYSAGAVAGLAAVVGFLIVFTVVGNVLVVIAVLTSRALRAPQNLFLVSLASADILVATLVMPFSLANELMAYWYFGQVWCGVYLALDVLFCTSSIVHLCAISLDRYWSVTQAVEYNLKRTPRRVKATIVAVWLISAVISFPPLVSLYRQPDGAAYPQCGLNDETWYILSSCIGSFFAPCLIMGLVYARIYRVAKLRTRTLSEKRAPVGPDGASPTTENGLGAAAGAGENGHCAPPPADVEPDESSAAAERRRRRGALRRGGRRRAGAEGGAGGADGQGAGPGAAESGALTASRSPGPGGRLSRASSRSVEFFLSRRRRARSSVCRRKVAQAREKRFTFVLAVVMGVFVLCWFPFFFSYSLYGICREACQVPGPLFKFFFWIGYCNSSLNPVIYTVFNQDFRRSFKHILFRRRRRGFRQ

[15] = target: Sodium-dependent serotonin transporter (Homo sapiens, UniProt P31645); experiment: Binding affinity to human recombinant SERT
D(2) dopamine receptor = D(2) dopamine receptor (Homo sapiens, UniProt P14416); experiment: Binding affinity to human recombinant Dopamine D2 receptor
[16] = target: Sodium-dependent noradrenaline transporter (Homo sapiens, UniProt P23975); experiment: Binding affinity to human recombinant NET
Sodium-dependent noradrenaline transporter, sequence (P23975 whole entry): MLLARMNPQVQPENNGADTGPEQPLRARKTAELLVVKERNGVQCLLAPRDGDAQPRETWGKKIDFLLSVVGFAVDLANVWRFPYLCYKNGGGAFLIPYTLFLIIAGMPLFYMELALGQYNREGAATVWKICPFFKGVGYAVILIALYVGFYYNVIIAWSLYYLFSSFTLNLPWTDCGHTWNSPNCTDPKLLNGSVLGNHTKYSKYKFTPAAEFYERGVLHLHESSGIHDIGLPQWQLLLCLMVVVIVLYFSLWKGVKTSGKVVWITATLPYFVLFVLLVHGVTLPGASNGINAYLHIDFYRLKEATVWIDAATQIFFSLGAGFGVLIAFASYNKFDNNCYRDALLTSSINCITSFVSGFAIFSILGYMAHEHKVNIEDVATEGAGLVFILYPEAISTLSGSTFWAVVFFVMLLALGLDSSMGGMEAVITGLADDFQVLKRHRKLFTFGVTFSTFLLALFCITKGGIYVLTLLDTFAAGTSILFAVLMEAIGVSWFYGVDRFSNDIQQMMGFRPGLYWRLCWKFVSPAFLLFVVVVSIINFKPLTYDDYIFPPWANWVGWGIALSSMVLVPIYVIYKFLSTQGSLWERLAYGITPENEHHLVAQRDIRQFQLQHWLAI

[17] = target: 5-hydroxytryptamine receptor 6 (Homo sapiens, UniProt P50406); experiment: Binding affinity to human recombinant 5HT6 receptor
[18] = target: Beta-1 adrenergic receptor (Homo sapiens, UniProt P08588); experiment: Binding affinity to human recombinant beta1 adrenergic receptor
[19] = target: 5-hydroxytryptamine receptor 1E (Homo sapiens, UniProt P28566); experiment: Binding affinity to human recombinant 5HT1E receptor
D(1B) dopamine receptor = D(1B) dopamine receptor (Homo sapiens, UniProt P21918); experiment: Binding affinity to human recombinant Dopamine D5 receptor
[20] = target: Alpha-2B adrenergic receptor (Homo sapiens, UniProt P18089); experiment: Binding affinity to human recombinant alpha2B adrenergic receptor
[21] = target: Alpha-1A adrenergic receptor (Homo sapiens, UniProt P35348); experiment: Binding affinity to human recombinant alpha1A adrenergic receptor
D(3) dopamine receptor = D(3) dopamine receptor (Homo sapiens, UniProt P35462); experiment: Binding affinity to human recombinant Dopamine D3 receptor
[22] = target: Muscarinic acetylcholine receptor M2 (Homo sapiens, UniProt P08172); experiment: Binding affinity to human recombinant M2 receptor
[23] = target: Muscarinic acetylcholine receptor M5 (Homo sapiens, UniProt P08912); experiment: Binding affinity to human recombinant M5 receptor; in short: as §1
Muscarinic acetylcholine receptor M5, sequence (P08912 whole entry): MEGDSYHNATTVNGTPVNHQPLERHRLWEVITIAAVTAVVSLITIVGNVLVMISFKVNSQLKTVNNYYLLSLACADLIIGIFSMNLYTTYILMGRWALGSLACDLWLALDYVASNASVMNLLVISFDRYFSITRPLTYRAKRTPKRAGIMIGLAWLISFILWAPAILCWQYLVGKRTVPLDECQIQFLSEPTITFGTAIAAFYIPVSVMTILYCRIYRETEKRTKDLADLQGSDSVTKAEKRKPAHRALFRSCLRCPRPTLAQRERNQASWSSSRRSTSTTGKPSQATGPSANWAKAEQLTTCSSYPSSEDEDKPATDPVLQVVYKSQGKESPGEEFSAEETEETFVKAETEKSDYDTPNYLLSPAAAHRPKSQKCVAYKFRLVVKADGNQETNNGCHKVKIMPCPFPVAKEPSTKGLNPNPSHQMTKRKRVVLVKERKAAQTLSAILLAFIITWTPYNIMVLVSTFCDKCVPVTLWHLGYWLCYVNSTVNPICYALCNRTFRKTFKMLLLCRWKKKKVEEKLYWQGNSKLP

[24] = target: Beta-2 adrenergic receptor (Homo sapiens, UniProt P07550); experiment: Binding affinity to human recombinant beta2 adrenergic receptor
D(1A) dopamine receptor = D(1A) dopamine receptor (Homo sapiens, UniProt P21728); experiment: Binding affinity to human recombinant Dopamine D1 receptor
D(1A) dopamine receptor, sequence (P21728 whole entry): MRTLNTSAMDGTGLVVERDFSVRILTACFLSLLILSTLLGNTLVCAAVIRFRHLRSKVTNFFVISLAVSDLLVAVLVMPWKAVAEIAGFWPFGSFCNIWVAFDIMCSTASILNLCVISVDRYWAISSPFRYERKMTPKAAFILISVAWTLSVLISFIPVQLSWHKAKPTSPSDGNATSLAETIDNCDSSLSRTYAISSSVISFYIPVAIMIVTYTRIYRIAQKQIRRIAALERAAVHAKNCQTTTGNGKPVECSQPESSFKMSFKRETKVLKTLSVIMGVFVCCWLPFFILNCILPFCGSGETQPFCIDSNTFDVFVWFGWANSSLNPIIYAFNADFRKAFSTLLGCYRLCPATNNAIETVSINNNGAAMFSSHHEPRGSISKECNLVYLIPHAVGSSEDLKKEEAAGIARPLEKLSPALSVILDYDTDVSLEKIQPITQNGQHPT

[25] = target: Beta-3 adrenergic receptor (Homo sapiens, UniProt P13945); experiment: Binding affinity to human recombinant beta3 adrenergic receptor
Beta-3 adrenergic receptor, sequence (P13945 whole entry): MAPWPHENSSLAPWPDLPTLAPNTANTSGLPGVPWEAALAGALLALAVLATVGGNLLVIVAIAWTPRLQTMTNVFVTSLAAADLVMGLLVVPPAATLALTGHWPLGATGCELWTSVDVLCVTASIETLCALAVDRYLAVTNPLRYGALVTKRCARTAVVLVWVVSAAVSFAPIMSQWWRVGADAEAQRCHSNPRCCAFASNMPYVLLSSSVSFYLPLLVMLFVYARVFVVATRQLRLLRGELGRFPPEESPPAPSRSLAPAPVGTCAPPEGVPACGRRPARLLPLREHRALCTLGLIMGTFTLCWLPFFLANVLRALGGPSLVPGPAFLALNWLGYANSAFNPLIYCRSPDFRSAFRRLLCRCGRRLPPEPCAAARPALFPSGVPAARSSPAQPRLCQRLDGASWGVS

[26] = target: Sigma non-opioid intracellular receptor 1 (Homo sapiens, UniProt Q99720); experiment: Binding affinity to human recombinant sigma1 receptor
[27] = target: 5-hydroxytryptamine receptor 1D (Homo sapiens, UniProt P28221); experiment: Binding affinity to human recombinant 5HT1D receptor; in short: as §1
[28] = target: Alpha-2A adrenergic receptor (Homo sapiens, UniProt P08913); experiment: Binding affinity to human recombinant alpha2A adrenergic receptor
[29] = target: 5-hydroxytryptamine receptor 2B (Homo sapiens, UniProt P41595); experiment: Binding affinity to human recombinant 5HT2B receptor

| Structure (SMILES) | Activity [1] [%] | Ki [2] [µM] | Ki [3] [µM] | Ki [4] [µM] | Ki [5] [µM] | Ki (D(4) dopamine receptor) [µM] | Ki [6] [µM] | Ki [7] [µM] | Ki (Histamine H4 receptor) [µM] | Ki (Histamine H1 receptor) [µM] | Ki [8] [µM] | Ki [9] [µM] | Ki [10] [µM] | Ki [11] [µM] | Ki (Histamine H2 receptor) [µM] | Ki [12] [µM] | Ki [13] [µM] | Ki [14] [µM] | Ki [15] [µM] | Ki (D(2) dopamine receptor) [µM] | further results |
| --- | --- | --- | --- | --- | --- | --- | --- | --- | --- | --- | --- | --- | --- | --- | --- | --- | --- | --- | --- | --- | --- |
| COc1ccc2c(c1)C(=O)O[C@]21CC[C@H](C(=O)N(C)CCN2CCCCC2)CC1 | 83 | – | – | – | – | – | – | – | – | – | – | – | – | – | – | – | – | – | – | – | – |
| C[C@@H]1CCCN1CCc1cc2cc(C(=O)c3ccc([N+](=O)[O-])cc3)ccc2o1 | – | 1.36 | 0.512 | > 10 | > 10 | > 10 | > 10 | > 10 | > 10 | 7.05 | > 10 | > 10 | 0.415 | > 10 | 0.923 | 0.931 | 0.137 | > 10 | > 10 | > 10 | Ki (Histamine H3 receptor): 0.0004 µM; Ki [16]: > 10 µM; Ki [17]: > 10 µM; Ki [18]: > 10 µM; Ki [19]: > 10 µM; Ki (D(1B) dopamine receptor): > 10 µM; Ki [20]: > 10 µM; Ki [21]: > 10 µM; Ki (D(3) dopamine receptor): > 10 µM; Ki [22]: 0.681 µM; Ki [23]: 0.336 µM; Ki [24]: > 10 µM; Ki (D(1A) dopamine receptor): > 10 µM; Ki [25]: > 10 µM; Ki [26]: > 10 µM; Ki [27]: 5.24 µM; Ki [28]: > 10 µM; Ki [29]: > 10 µM |
| CNC(=O)c1ccc(Oc2ccc3c(c2)CCN(C2CCC2)CC3)nc1 | > 90 | – | – | – | – | – | – | – | – | – | – | – | – | – | – | – | – | – | – | – | – |
| C[C@@H]1CCCN1CCc1cc2cc(C(=O)c3ccc(F)cc3)ccc2o1 | – | 2.72 | 0.204 | > 10 | 0.432 | > 10 | > 10 | > 10 | > 10 | 5.44 | > 10 | > 10 | 0.351 | > 10 | 1.71 | 3.27 | > 10 | > 10 | > 10 | > 10 | Ki [16]: > 10 µM; Ki [17]: > 10 µM; Ki [18]: > 10 µM; Ki [19]: > 10 µM; Ki (D(1B) dopamine receptor): > 10 µM; Ki [20]: > 10 µM; Ki [21]: > 10 µM; Ki (D(3) dopamine receptor): > 10 µM; Ki [22]: 0.462 µM; Ki [23]: 0.437 µM; Ki [24]: > 10 µM; Ki (D(1A) dopamine receptor): > 10 µM; Ki [25]: > 10 µM; Ki [26]: > 10 µM; Ki [27]: 6.38 µM; Ki [28]: > 10 µM; Ki [29]: 3.15 µM |

Source: ChEMBL document CHEMBL2029214, “Radiosynthesis and evaluation of an (18)F-labeled positron emission tomography (PET) radioligand for brain histamine subtype-3 receptors based on a nonimidazole 2-aminoethylbenzofuran chemotype” (J Med Chem, 2012)
